Data published in ChEMBL document CHEMBL1154940, “Design, synthesis and biological evaluation of estradiol-chlorambucil hybrids as anticancer agents” (Bioorg Med Chem Lett, 2010).
The source made the active and inactive calls. The rule behind the calls is not given here.

Tests used:
Format in all cases: functional, cell-based
MDA-MB-231 = assay: Anticancer activity against human MDA-MB-231 cells assessed as cell survival after 72 hrs by MTT assay
Method in brief: (§1)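 Estrogen receptor-negative human breast cancer lines, tested by MTT cytotoxicity assay with chlorambucil as positive control.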

MCF7 = assay: Anticancer activity against human MCF7 cells assessed as cell survival after 72 hrs by MTT assay
Method in brief: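 Estrogen receptor-positive human breast cancer line, tested by MTT cytotoxicity assay with chlorambucil as positive control.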

[1] = (§2) Anticancer activity against human MDA-MB-436 cells assessed as cell survival after 72 hrs by MTT assay; details: MDA-MB-436, 72 h
Method in brief: (§3)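 Estrogen receptor-negative human breast cancer line, exposed to a range of concentrations for 72 h. MTT read-out is expressed as percent cell survival, with chlorambucil as positive control.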

MDA-MB-468 = assay: Anticancer activity against human MDA-MB-468 cells assessed as cell survival after 72 hrs by MTT assay; method in brief: as §1
MDA-MB-436 = assay: as §2; method in brief: as §3

Row | Compound | Activity (MDA-MB-231) | Activity (MCF7) | IC50 [1] [µM] | Activity (MDA-MB-468) | Activity (MDA-MB-436) | IC50 (MDA-MB-231; MDA-MB-231, 72 h) [µM]
1 | C[C@]12CC[C@@H]3c4ccc(O)cc4CC[C@H]3[C@@H]1C[C@@](CO)(CCCCNC(=O)CCCc1ccc(N(CCCl)CCCl)cc1)[C@@H]2O | Active | Active | 40 | Active |  | 
2 | C[C@]12CC[C@@H]3c4ccc(O)cc4CC[C@H]3[C@@H]1C[C@@](CO)(CCCCCCNC(=O)CCCc1ccc(N(CCCl)CCCl)cc1)[C@@H]2O | Active | Active |  | Active | Active | 
3 | COC(=O)[C@@]1(CCCCCCNC(=O)CCCc2ccc(N(CCCl)CCCl)cc2)C[C@H]2[C@@H]3CCc4cc(O)ccc4[C@H]3CC[C@]2(C)[C@H]1O | Active | inactive |  | inactive |  | 
4 | O=C(O)CCCc1ccc(N(CCCl)CCCl)cc1 [CHLORAMBUCIL] |  | Active | > 160 | Active |  | > 130
5 | C[C@]12CC[C@@H]3c4ccc(O)cc4CC[C@H]3[C@@H]1C[C@@](CO)(CCCCCCCCNC(=O)CCCc1ccc(N(CCCl)CCCl)cc1)[C@@H]2O | Active | Active |  | Active | Active | 
